This is an account of results in ChEMBL document CHEMBL4725426, “Targeted Detection of Cyclooxygenase-1 in Ovarian Cancer” (ACS Med Chem Lett, 2020).

Broadly, the IC50 is the concentration that gives 50% inhibition.

Data set [1] addresses T1, Prostaglandin G/H synthase 1 (Homo sapiens, UniProt P23219). Briefly: Binding affinity to COX-1 in human OVCAR3 cells assessed as protein labeling pretreated with indomethacin for 30 mins followed by compound treatment for 30 mins and subsequent compound washout followed by cultured in serum media measured after 45 mins by fluorescence microscope based optical imaging analysis. In kind it is cell-based. Particulars: OVCAR-3. The procedure, abridged: (§1)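 OVCAR-3 cells pretreated 30 min with vehicle or indomethacin, then exposed to probe 30 min, washed briefly and cultured 45 min in serum-containing medium. Intracellular fluorescence then imaged under a fluorescence microscope.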

Data set [2] can be described thus: Drug uptake in NU-Fox1nu nude mouse allografted with mouse ID8-NGL cells at 2 mg/kg, ip measured after 3 to 4 hrs post-drug administration by IVIS spectrum in vivo fluorescence imaging analysis. Particulars: time 3-4 hrs. It counts as ADME, organism-based. Put shortly:
(§2)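 Female athymic nude mice bearing ID8-NGL flank allografts (left hind flank, grown to 750–1000 mm³; n = 6). Probe given i.p. at 2 mg/kg in DMSO. Imaged under light anesthesia on an IVIS system 3 to 4 h post-injection.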

Data set [3] can be described thus: Drug uptake in leg muscle of NU-Fox1nu nude mouse xenografted with COX-1 expressing human OVCAR3 cells at 1 mg/kg, ip by IVIS spectrum ex vivo fluorescence imaging analysis. In kind it is ADME, organism-based. The procedure, abridged:
(§3)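 OVCAR-3 xenograft-bearing female nude mice (tumors 750–1000 mm³) were dosed with probe at 1 mg/kg i.p. in DMSO. After in vivo imaging, tumor, muscle, kidney and liver were collected and imaged ex vivo.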

A short description of data set [4]: Drug uptake in tumor of NU-Fox1nu nude mouse xenografted with COX-1 expressing human OVCAR3 cells at 1 mg/kg, ip by IVIS spectrum ex vivo fluorescence imaging analysis. In kind it is ADME, organism-based, Neoplasm. The procedure, abridged:
as §3
(In xenograft studies the graft and the host belong to different species.)

The nature of data set [5]: Drug uptake in tumor of NU-Fox1nu nude mouse allografted with mouse ID8-NGL cells at 2 mg/kg, ip measured after 3 to 4 hrs post-drug administration by IVIS spectrum in vivo fluorescence imaging analysis relative to control. It counts as ADME, organism-based, Neoplasm. Particulars: time 3-4 hrs. Put shortly:
as §2

Data set [6] deals with T1, Prostaglandin G/H synthase 1. The data set can be described thus: Binding affinity to COX-1 in human OVCAR3 cells assessed as protein labeling treated for 30 mins and subsequent compound washout followed by cultured in serum media measured after 45 mins by fluorescence microscope based optical imaging analysis. Particulars: OVCAR-3. It counts as cell-based. Put shortly:
as §1

The target in data set [7] is T2, Prostaglandin G/H synthase 2 (Mus musculus, UniProt Q05769).
T2 sequence (Q05769 whole entry): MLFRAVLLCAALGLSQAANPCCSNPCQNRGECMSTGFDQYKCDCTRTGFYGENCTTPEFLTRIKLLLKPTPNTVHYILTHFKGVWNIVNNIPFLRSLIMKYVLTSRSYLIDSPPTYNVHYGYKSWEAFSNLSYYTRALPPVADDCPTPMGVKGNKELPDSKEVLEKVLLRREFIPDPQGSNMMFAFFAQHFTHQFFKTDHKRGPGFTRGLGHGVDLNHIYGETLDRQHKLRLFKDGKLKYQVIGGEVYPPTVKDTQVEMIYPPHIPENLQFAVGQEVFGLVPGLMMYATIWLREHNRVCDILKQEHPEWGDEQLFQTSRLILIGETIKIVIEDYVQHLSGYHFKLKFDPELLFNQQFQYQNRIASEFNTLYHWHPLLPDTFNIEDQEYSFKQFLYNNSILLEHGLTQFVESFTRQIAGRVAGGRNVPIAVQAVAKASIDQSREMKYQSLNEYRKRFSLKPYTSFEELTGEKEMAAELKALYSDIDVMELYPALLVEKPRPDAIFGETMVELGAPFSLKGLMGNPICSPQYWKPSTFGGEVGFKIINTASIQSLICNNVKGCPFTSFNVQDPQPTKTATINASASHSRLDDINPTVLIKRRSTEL
The data set can be described thus: Inhibition of murine COX-2 assessed as [14C] arachidonic acid remaining using [14C] arachidonic acid as substrate preincubated for 20 mins followed by substrate addition measured after 30 sec by thin layer chromatography assay. The procedure, abridged: (§4)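 Purified ovine COX-1 or murine COX-2 preincubated 20 min with vehicle or compound at various concentrations. [1-¹⁴C]arachidonic acid was then added and the reaction run a further 30 s. Conversion read by thin layer chromatography. IC50 derived.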

The target of data set [8] is T3, Prostaglandin G/H synthase 1 (Ovis aries, UniProt P05979).
T3 sequence (P05979 whole entry): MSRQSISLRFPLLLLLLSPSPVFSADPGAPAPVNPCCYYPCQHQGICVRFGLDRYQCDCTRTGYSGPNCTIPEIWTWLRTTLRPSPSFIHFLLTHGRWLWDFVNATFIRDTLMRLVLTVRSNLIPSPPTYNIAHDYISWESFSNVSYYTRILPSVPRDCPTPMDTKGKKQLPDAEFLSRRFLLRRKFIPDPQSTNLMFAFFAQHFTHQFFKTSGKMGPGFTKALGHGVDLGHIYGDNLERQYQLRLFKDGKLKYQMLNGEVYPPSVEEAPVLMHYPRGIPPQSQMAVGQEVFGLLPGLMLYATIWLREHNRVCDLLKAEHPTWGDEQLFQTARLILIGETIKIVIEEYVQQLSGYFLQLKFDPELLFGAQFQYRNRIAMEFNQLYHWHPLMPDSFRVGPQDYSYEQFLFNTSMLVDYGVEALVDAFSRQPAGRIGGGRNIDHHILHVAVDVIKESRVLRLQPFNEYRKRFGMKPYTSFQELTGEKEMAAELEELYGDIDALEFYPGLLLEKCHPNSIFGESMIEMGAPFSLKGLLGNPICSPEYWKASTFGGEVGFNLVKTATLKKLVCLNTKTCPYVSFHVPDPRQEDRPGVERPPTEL
The data set can be described thus: Inhibition of ovine COX-1 assessed as [14C] arachidonic acid remaining using [14C] arachidonic acid as substrate preincubated for 20 mins followed by substrate addition measured after 30 sec by thin layer chromatography assay. Put shortly: as §4

Data set [9] can be described thus: Drug uptake in NU-Fox1nu nude mouse xenografted with COX-1 expressing human OVCAR3 cells at 1 mg/kg, ip and measured before 2 hrs post-drug administration by IVIS spectrum in vivo fluorescence imaging analysis. In kind it is ADME, organism-based. The procedure, abridged: (§5)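 Female athymic nude mice carried subcutaneous OVCAR-3 xenografts on the left hind flank, grown to about 750–1000 mm³. Probe given i.p. at 1 mg/kg in DMSO. Mice lightly anesthetized and imaged on an IVIS system at 15 min, 30 min, 1, 2, 3 and 4 h post-injection.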

The nature of data set [10]: Drug uptake in liver of NU-Fox1nu nude mouse xenografted with COX-1 expressing human OVCAR3 cells at 1 mg/kg, ip by IVIS spectrum ex vivo fluorescence imaging analysis. It counts as ADME, organism-based. The procedure, abridged: as §3
Data set [11] in a line: Drug uptake in tumor of NU-Fox1nu nude mouse allografted with mouse ID8-NGL cells at 2 mg/kg, ip treated with 10 mg/kg indomethacin 1hr prior to compound treatment followed by compound administration measured after 3 to 4 hrs post-drug administration by IVIS spectrum fluorescence imaging analysis. In kind it is ADME, organism-based, Neoplasm. To be noted: in vivo, time 3-4 hrs. Put shortly: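 ID8-NGL flank allografts (750–1000 mm³) in nude mice. Indomethacin 10 mg/kg i.p. in DMSO given 1 h before probe (2 mg/kg i.p. in DMSO). Tumors imaged 3 to 4 h after probe; region-of-interest light emission read at 3.5 h in relative fluorescence units.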

Data set [12] in a line: Drug uptake in kidney of NU-Fox1nu nude mouse xenografted with COX-1 expressing human OVCAR3 cells at 1 mg/kg, ip by IVIS spectrum ex vivo fluorescence imaging analysis. In kind it is ADME, organism-based. The procedure, abridged:
as §3

The target in data set [13] is T1, Prostaglandin G/H synthase 1. Briefly: Inhibition of COX-1 in human OVCAR3 cells assessed as [14C] arachidonic acid remaining using [14C] arachidonic acid as substrate preincubated for 30 mins followed by substrate addition measured after 30 mins. It counts as cell-based, OVCAR-3. Put shortly: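 Intact OVCAR-3 cells treated 30 min with vehicle or compound across several concentrations, then given [1-¹⁴C]arachidonic acid for another 30 min. Medium aliquots were quenched, extracted, run on TLC and scanned for substrate remaining. IC50 taken from the concentration series.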

Data set [14] in a line: Drug uptake in NU-Fox1nu nude mouse xenografted with COX-1 expressing human OVCAR3 cells at 1 mg/kg, ip and measured after 3 to 4 hrs post-drug administration by IVIS spectrum in vivo fluorescence imaging analysis. In kind it is ADME, organism-based. To be noted: time 3-4 hrs. The procedure, abridged:
as §5

Active and inactive are the calls of the source. The rule behind the calls is not given here. Some results are limits rather than exact numbers.

T1 sequence (P23219 whole entry): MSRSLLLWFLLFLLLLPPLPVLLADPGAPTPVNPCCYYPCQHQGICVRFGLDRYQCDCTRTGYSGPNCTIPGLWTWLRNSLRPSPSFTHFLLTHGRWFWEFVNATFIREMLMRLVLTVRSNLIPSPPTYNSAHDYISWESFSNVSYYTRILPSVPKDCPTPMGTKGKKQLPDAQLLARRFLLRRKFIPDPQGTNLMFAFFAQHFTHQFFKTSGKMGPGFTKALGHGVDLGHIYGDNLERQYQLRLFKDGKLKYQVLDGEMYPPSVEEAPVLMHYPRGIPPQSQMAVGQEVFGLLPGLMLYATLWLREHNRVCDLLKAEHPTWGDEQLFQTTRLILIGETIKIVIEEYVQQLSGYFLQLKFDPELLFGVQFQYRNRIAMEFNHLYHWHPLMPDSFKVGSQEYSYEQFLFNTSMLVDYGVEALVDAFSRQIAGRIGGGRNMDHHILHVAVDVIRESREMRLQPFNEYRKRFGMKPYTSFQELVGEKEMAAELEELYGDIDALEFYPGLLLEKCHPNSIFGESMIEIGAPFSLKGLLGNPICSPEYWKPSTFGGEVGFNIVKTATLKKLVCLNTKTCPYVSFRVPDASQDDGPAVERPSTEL

As for `COc1ccc(-n2nc(CCC(=O)NCCCCNC(=O)c3ccc(C4=c5cc6c7c(c5Oc5c4cc4c8c5CCCN8CCC4)CCC[N+]=7CCC6)c(C(=O)[O-])c3)cc2-c2ccc(C)cc2)cc1`, the result in data set [1] was inactive. In addition, the Drug uptake result is listed as “Active” in data set [2]; “Active” in [3]; “Active” in [4]; “Not Active” in [9]; “Active” in data set [10]; “Not Active” in [11]. The Drug uptake entry in data set [12] and in data set [14] was “Active” in each case. In addition, in data set [5], the “fold change (FC)” value was 8. Further, in [6], the outcome was Active. The IC50 in data set [7] is above 1000 nM; in data set [8], 94 nM; in data set [13], 44 nM.
